Measurements taken from ChEMBL document CHEMBL3627632, “Novel 1,4-naphthoquinone-based sulfonamides: Synthesis, QSAR, anticancer and antimalarial studies” (Eur J Med Chem, 2015).

Legend:
Plasmodium falciparum = test: Antimalarial activity against multidrug-resistant Plasmodium falciparum K1 infected in human erythrocytes after 48 hrs by [3H]hypoxanthine incorporation assay; format: functional, organism-based
Outline: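 K1 parasites kept in RPMI 1640 with 20 mM HEPES, 32 mM NaHCO3, 10% human serum and 3% erythrocytes, at 37 °C under 3% CO2. Ring-stage culture (1.5% haematocrit, 1% parasitemia) was exposed to compound for 24 h at 0.1% DMSO final. 0.5 µCi [3H]hypoxanthine was then added for a further 24 h. Incorporation was scintillation-counted, and growth was expressed as treated/untreated cpm ×100.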

[1] = Cytotoxicity against human MOLT3 cells after 48 hrs by XTT assay; format: functional, cell-based; conditions: MOLT-3, 48 h
Outline: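 Suspension MOLT-3 cells seeded at 10,000-20,000 per well and preincubated 24 h at 37 °C, 5% CO2. Compound serial dilutions added in an equal volume of medium, DMSO as negative control, then 48 h. Surviving cells measured by XTT. IC50 is the concentration inhibiting growth 50% relative to the DMSO control.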

Vero = test: Cytotoxicity against African green monkey Vero cells after 4 days by GFP detection method; format: cell-based; conditions: Chlorocebus sabaeus, 96 h
Outline: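 Vero cells stably transfected with pEGFP-N1, kept in MEM with 10% heat-inactivated FBS, 2 mM L-glutamine, 1 mM pyruvate, 0.8 mg/mL geneticin at 37 °C, 5% CO2. Cells at 3.3 × 10^4 cells/mL added to compounds prediluted in 0.5% DMSO, 384-well, 4 days. GFP fluorescence read at ex 485/em 535 nm, day-0 background subtracted. IC50 from 6-point 3-fold dilution curves.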

HepG2 = test: Cytotoxicity against human HepG2 cells after 48 hrs by MTT assay; format: functional, cell-based; conditions: HepG2, 48 h
Outline: (§1)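 Adherent cells seeded at 10,000-20,000 per well and preincubated 24 h at 37 °C, 5% CO2. Serial dilutions of compound added in an equal volume of medium, DMSO as negative control, then 48 h further incubation. Surviving cells measured by MTT. IC50 is the concentration giving 50% growth inhibition relative to the DMSO control.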

A549 = test: Cytotoxicity against human A549 cells after 48 hrs by MTT assay; format: functional, cell-based; conditions: A549, 48 h
Outline: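 Adherent cells seeded at 10,000-20,000 per well and preincubated 24 h at 37 °C, 5% CO2. Serial dilutions of compound added in an equal volume of medium, DMSO as negative control, then 48 h further incubation. Surviving cells measured by MTT.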

[2] = Cytotoxicity against HuCCa1 cells after 48 hrs by MTT assay; format: functional, cell-based; conditions: Homo sapiens, HuCC-A1, 48 h; outline: as §1
[3] = Plasmodium falciparum, K1, read-out: IC50

Structure (SMILES): O=C1C(Cl)=C(Nc2cccc(S(=O)(=O)NCc3ccccn3)c2)C(=O)c2ccccc21
- IC50 (Plasmodium falciparum): Not Active
- IC50 [1]: 2.38 µM
- IC50 (Vero): 2.82 µM
- IC50 (HepG2): 4.56 µM
- IC50 (A549): 2.31 µM
- IC50 [2]: 3.66 µM

Structure (SMILES): O=C1C(Cl)=C(Nc2cccc(S(=O)(=O)NCCc3ccccc3)c2)C(=O)c2ccccc21
- IC50 (Plasmodium falciparum; [3]): 6.3 µM
- IC50 [1]: 3.3 µM
- IC50 (Vero): 3.85 µM
- IC50 (HepG2): 12.8 µM
- IC50 (A549): 31.1 µM
- IC50 [2]: 9.47 µM

Structure (SMILES): O=C1C(Cl)=C(Nc2cccc(S(=O)(=O)NCCc3ccccn3)c2)C(=O)c2ccccc21
- IC50 (Plasmodium falciparum): Not Active
- IC50 [1]: 2.2 µM
- IC50 (Vero): 20.2 µM
- IC50 (HepG2): 5.13 µM
- IC50 (A549): 3.93 µM
- IC50 [2]: 5.77 µM

Structure (SMILES): O[C@@H](c1cc(C(F)(F)F)nc2c(C(F)(F)F)cccc12)[C@H]1CCCCN1 (relative stereo) [(S,R)-MEFLOQUINE]
- IC50 (Plasmodium falciparum; [3]): 0.0269 µM

Structure (SMILES): C[C@H]1[C@@H](O)O[C@@H]2O[C@@]3(C)CC[C@H]4[C@H](C)CC[C@@H]1[C@@]24OO3 [ARTENIMOL]
- IC50 (Plasmodium falciparum; [3]): 0.00142 µM

Structure (SMILES): COc1cc([C@@H]2c3cc4c(cc3[C@@H](O[C@@H]3O[C@@H]5CO[C@@H](C)O[C@H]5[C@H](O)[C@H]3O)[C@H]3COC(=O)[C@H]23)OCO4)cc(OC)c1O [ETOPOSIDE]
- IC50 [1]: 0.041 µM
- IC50 (HepG2): 34 µM

Structure (SMILES): O=C1C(Cl)=C(Nc2ccc(S(=O)(=O)N3CCc4ccccc4C3)cc2)C(=O)c2ccccc21
- IC50 (Plasmodium falciparum; [3]): 14.7 µM
- IC50 [1]: 8.56 µM
- IC50 (Vero): 20.3 µM
- IC50 (HepG2): 36.9 µM
- IC50 (A549): 48.4 µM
- IC50 [2]: 57.8 µM

Structure (SMILES): O=C1C(Cl)=C(Nc2cccc(S(=O)(=O)N3CCc4ccccc4C3)c2)C(=O)c2ccccc21
- IC50 (Plasmodium falciparum; [3]): 7.27 µM
- IC50 [1]: 1.92 µM
- IC50 (Vero): 4.2 µM
- IC50 (HepG2): 11 µM
- IC50 (A549): 21.9 µM
- IC50 [2]: 6.08 µM

Structure (SMILES): O=C1C(Cl)=C(Nc2ccc(S(=O)(=O)NCCc3ccccn3)cc2)C(=O)c2ccccc21
- IC50 (Plasmodium falciparum): Not Active
- IC50 [1]: 1.37 µM
- IC50 (Vero): 99.9 µM
- IC50 (HepG2): 10.3 µM
- IC50 (A549): 31.4 µM
- IC50 [2]: 5.88 µM

Structure (SMILES): COc1cc2c(cc1OC)CN(S(=O)(=O)c1cccc(NC3=C(Cl)C(=O)c4ccccc4C3=O)c1)CC2
- IC50 (Plasmodium falciparum; [3]): 8.79 µM
- IC50 [1]: 2.34 µM
- IC50 (Vero): 11.2 µM
- IC50 (HepG2): 43.3 µM
- IC50 (A549): 63.1 µM
- IC50 [2]: 26.4 µM

Structure (SMILES): COc1cc2c(cc1OC)CN(S(=O)(=O)c1ccc(NC3=C(Cl)C(=O)c4ccccc4C3=O)cc1)CC2
- IC50 (Plasmodium falciparum; [3]): 2.8 µM
- IC50 [1]: 1.73 µM
- IC50 (Vero): 0.944 µM
- IC50 (HepG2): 14.4 µM
- IC50 (A549): 20.2 µM
- IC50 [2]: 5.21 µM

Structure (SMILES): O=C1C(Cl)=C(Nc2ccc(S(=O)(=O)NCc3ccccn3)cc2)C(=O)c2ccccc21
- IC50 (Plasmodium falciparum): Not Active
- IC50 [1]: 1.37 µM
- IC50 (Vero): 10.8 µM
- IC50 (HepG2): 3.3 µM
- IC50 (A549): 5.88 µM
- IC50 [2]: 5 µM

Structure (SMILES): O=C1C(Cl)=C(Nc2ccc(S(=O)(=O)NCCc3ccccc3)cc2)C(=O)c2ccccc21
- IC50 (Plasmodium falciparum): Not Active
- IC50 [1]: 2.18 µM
- IC50 (Vero): > 107 µM
- IC50 (HepG2): 6.27 µM
- IC50 (A549): 11.2 µM
- IC50 [2]: 4.93 µM

Structure (SMILES): COc1cccc2c1C(=O)c1c(O)c3c(c(O)c1C2=O)C[C@@](O)(C(=O)CO)C[C@@H]3O[C@H]1C[C@H](N)[C@H](O)[C@H](C)O1 [DOXORUBICIN]
- IC50 [2]: 0.42 µM

Structure (SMILES): Cc1c2ccncc2c(C)c2c1[nH]c1ccccc12 [ELLIPTECINE]
- IC50 (Vero): 4.05 µM

Structure (SMILES): COc1ccc(CCNS(=O)(=O)c2cccc(NC3=C(Cl)C(=O)c4ccccc4C3=O)c2)cc1OC
- IC50 (Plasmodium falciparum; [3]): 10.1 µM
- IC50 [1]: 4.95 µM
- IC50 (Vero): 3.76 µM
- IC50 (HepG2): 9.49 µM
- IC50 (A549): 27.2 µM
- IC50 [2]: 8.5 µM

Structure (SMILES): COc1ccc(CCNS(=O)(=O)c2ccc(NC3=C(Cl)C(=O)c4ccccc4C3=O)cc2)cc1OC
- IC50 (Plasmodium falciparum; [3]): 9.96 µM
- IC50 [1]: 2.05 µM
- IC50 (Vero): 21.1 µM
- IC50 (HepG2): 6.07 µM
- IC50 (A549): 13 µM
- IC50 [2]: 5.5 µM
